Legend:
MS2 coat protein [1] = assay: apparent Kd, MS2 coat protein; higher = weaker binding; RNA-MaP array
Summary of the method: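 The designed RNAs, transcribed from sequenced DNA templates on an Illumina sequencing chip, were incubated with fluorescently labeled MS2 coat protein at room temperature. Protein ranged from 1.5 nM to 3 μM, with 0.8–1.5 h incubation at the lowest and 10–20 min at the highest concentrations, in Tris-HCl pH 7.5 buffer with KCl, MgCl2, BSA, DTT, tRNA and Tween20, with or without input ligand. The median of per-cluster binding-curve fits gives the apparent Kd, and designs measured on fewer than 10 clusters were excluded.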

MS2 coat protein [2] = assay: apparent Kd, MS2 coat protein; higher = weaker binding; RNA-MaP array; FMN 200 µM where present
Summary of the method: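 In 100 mM Tris-HCl pH 7.5, 80 mM KCl, 4 mM MgCl2, BSA, DTT, yeast tRNA and Tween-20, SNAP-549-labelled MS2 coat protein was titrated from 0.7 or 1.5 nM, doubling to 3 µM, over designs transcribed by stalled E. coli RNA polymerase on Illumina sequencing-chip clusters. This was done first without ligand, then with ligand held constant. After green signal was normalised to red-channel RNA signal and control-cluster median Fmax, the apparent Kd was taken as the median of filtered per-cluster binding-curve fits.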

[3] = designed as: OFF switch for flavin mononucleotide, no ligand
[4] = ligand present: flavin mononucleotide, designed as: OFF switch for flavin mononucleotide
[5] = designed as: ON switch for flavin mononucleotide, no ligand
[6] = ligand present: flavin mononucleotide, designed as: ON switch for flavin mononucleotide

Sequence	apparent Kd (MS2 coat protein [2]; [3]) [nM]	apparent Kd (MS2 coat protein [2]; [4]) [nM]	apparent Kd (MS2 coat protein [2]; [5]) [nM]	apparent Kd (MS2 coat protein [2]; [6]) [nM]	also measured
UAUGUCGCCGAAGAUACCAGCCUGGCAAGCAACAUGAGGAUCACCCAUGUAAUUACUUAUGGCCCUUGGCAGCUUCAAAUAGAGC	–	–	–	–	apparent Kd (MS2 coat protein [1]; designed as: ON switch for theophylline, no ligand): 11.4 nM; apparent Kd (MS2 coat protein [1]; ligand present: theophylline, designed as: ON switch for theophylline): 11.8 nM
AUUUGGCGUAGUGUUGCUCGUGGGAUAAAACGAGGACCGGUACGGCCGCCACUCGAUGAUUAACAUGAGGAUCACCCAUGUAAAU	–	–	–	–	apparent Kd (MS2 coat protein [1]; designed as: OFF switch for tryptophan, no ligand): 24.6 nM; apparent Kd (MS2 coat protein [1]; ligand present: tryptophan, designed as: OFF switch for tryptophan): 104 nM
UAAAUUAACAAGAAGGCUAACAUGAGGAUCACCCAUGUUGUACAUGGAUAUAGAGGAUAUUGCUAAUAUUUAUUUAUCAUAAUU	21.8	17.3	–	–	–
UGACGGCACACAGGAUAUAGCGCAGAAAGUACGCUAGAAGGGUGAGCACUCGUCCGGGCACAUGAGGAUCACCCAUGUCGUCGA	–	–	204	472	–
AGUUGGGUCACAGGAUAUGCGCCGGCAUGCGAAGCAGAAGGGUGACGAGGUUGGGAACAUGAGGAUCACCCAUGUAUCGCAUAA	–	–	319	36.5	–
AGAUUUAAUACAGGAUAUGUUAGUAUACAGUUGAUUGGUUAUUACAUUAUGACAGAAGGGUAGAACAUGAGGAUCACCCAUGUA	–	–	241	115	–
CAGAGUAAAGGAUAUACAUGAGGAUCACCCAUGUUUAGACCGACGACACGUCCUAGUUGUAGAAGGUUAUUUUG	82.2	68.7	–	–	–
UUGAUUAGAAGUUAACAUGAGGAUCACCCAUGUAUUGGAUCAGAGGAUAUGCAUGUUUGAUAGUAGCAGAAGGCUGAUGGUGGA	–	–	53.5	61.6	–
GCGCAAACGCCAAAAGGCGAAAUUACAUGAGGAUCACCCAUGUAGGAUAUCGAUUGCUUUGCAGUCGAGAAGGACAUGAUGCGC	19.2	23.9	–	–	–
GCAGUAAAUAAAUGCACAUGAGGAUCACCCAUGUGGGAGGCACAGGAUAUCGUAUCAUAGUGGUACGAGAAGGGUGAUAAUCUC	–	–	425	84.4	–
UUUAGUUGCGGGCAGGAUAUGUAUUAAAAUACAUGAGGAUCACCCAUGUGCGGGUAUAACACCCGACAGAAGGGCCAAUCGCGAC	–	–	322	33.3	–
CUGUUAUAGAUCCAUUUUUUCAACAUGAGGAUCACCCAUGUGCAGGAUAUCGUGAUUAUUUUCAUCGAGAAGGGCAUAAUCACG	46.6	51	–	–	–
CCCUCACAUGAGGAUCACCCAUGUCAGGAUAUCUAGUCAGAUAGUGUAGCACUAAUGAAGAGAAGGGACGUAUA	18.2	23.9	–	–	–
AGUAAGAUGCAGAAGGUGUUAGCUAGAGCUACGACAUGAGGAUCACCCAUGUACUAAAACCCGUACAAGGAUAUGCAUCUUACA	–	–	8.17	6.47	–
ACACCGUCAGGAUAUUGGAAGACACCCAGGAGGGUGCCUUUCGAGAAGGGACAUGAGGAUCACCCAUGUGCAGU	27.9	58.6	–	–	–
ACGUUAAAAGGAUAUACAUGAGGAUCACCCAUGUUGUUCGAACUGGUAAACCCUCUAUGUAGAAGGUUUGGCAC	23.5	50.1	–	–	–
AACCCUGCCUAGGAUAUACAAAAGUCACAGCUGGUAGAAGGAGGCACAUGAGGAUCACCCAUGUCACCUCGCUU	13.4	13.7	–	–	–
CUCCUACAUGAGGAUCACCCAUGUCAGGAUAUCUCAGUAGCACCUAAAGGUGCUACCCAGAGAAGGGACGUGCA	11.6	15.5	–	–	–
GGUUCGAAAGUGAGGAUAUGCUGGUCCUUGGAUCAGCAGAAGGCACAUGAGGAUCACCCAUGUCCAAGCGGACC	59	398	–	–	–
AGUAGAUCAGGAUAUACAUAAAUGAUAAUUAUGUAACUUCUACAUGAGGAUCACCCAUGUAGAAGGGAUCUACA	12.6	13.1	–	–	–
AUGACCUCAGUCAGGAUAUCGGCGCGGUGACGACUCGAGAAGGGACAUGAGGAUCACCCAUGUCUCGAUUAUAG	15.4	22.2	–	–	–
AUCAGCUCGUCAGGAUAUACAUCACUGCGUCAGCAGUGUGGUAAGAUCACAUGAGGAUCACCCAUGUAGAAGGGACGAGCUGAU	13.9	252	–	–	–
GCAGCGUAUGUAGGAUAUCGGUCAGAUUCUGAUCGAGAAGGACAUGAGGAUCACCCAUGUAAAUUACCGACUUUGUCGGGCUGC	6.73	8.18	–	–	–
UGUCGGAGCAGAGGAUAUUACAUGAGGAUCACCCAUGUAUGAACCAAGAGCUGGAAACAGCAAUGUAAGAAGGCUGCUCCGACA	10.9	121	–	–	–
CUAUUUAGUGCCUCAUGUACAUGAGGAUCACCCAUGUUAACUUAGGAUAUAUUUAUAUUGUUAGAGUAGAAGGAAGUACUAUUU	26.3	21.5	–	–	–
UCAUAAAUUCGAGGAUAUCGGUGAUAAAGAAGACGAGAAGGCGAUUAGAGAGAGAUGUUUAUAGACAUGAGGAUCACCCAUGUU	–	–	30	24.8	–

— the EternaBench riboswitch data
